In article PMC3107129 (Nature chemical biology, 2010):

Columns and labels:
[1] = target: TTR in human blood plasma (Homo sapiens, UniProt P02766); assay: covalent modification of TTR in human blood plasma ex vivo; type: binding; settings: compound 10.8 μM, 37 °C, maximum 50% (2/4 subunits)
In short: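 Test compound at 10.8 μM final, from DMSO stock, incubated with human plasma (TTR 3.6–5.4 μM) for 24 h at 37 °C with rocking. Plasma pre-cleared on plain sepharose for 1 h at 4 °C. TTR immunocaptured on anti-TTR sepharose for 20 min at 4 °C, then washed with Tris-saline ± 0.05% saponin. Eluted with 100 mM triethylamine, pH 11.5. C18 RP-HPLC, 45-min 0.1% TFA water→acetonitrile gradient; at most 2/4 subunits modifiable.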

recombinant WT-TTR = recombinant WT-TTR (Homo sapiens, UniProt P02766); assay: conjugation of recombinant WT-TTR by RP-HPLC; type: binding; settings: for conjugation half-life (t50) with WT-TTR: recombinant WT-TTR, C18-RP-HPLC
K15A-TTR [2] = target: T1, K15A-TTR (Homo sapiens, UniProt P02766, K35A); assay: non-covalent binding to K15A-TTR; settings: out of a maximum of 2 eq.; immunocapture, high-pH dissociation, HPLC
K15A-TTR [3] = target: T1, K15A-TTR; assay: reaction with K15A-TTR homotetramer by RP-HPLC; type: binding; settings: compound 7.2 μM, 18 h, 25 °C
K15A-TTR [4] = target: T1, K15A-TTR; assay: K15A-TTR fibril formation at pH 4.4 with non-covalent stabilizers; type: biochemical; settings: compound 7.2 μM, 72 h
[5] = test system: IMR-32 human neuroblastoma cells; settings: cited from earlier work

Q: Which “% Modification of TTR subunits in Human Blood Plasma” value [1] does the source give for `O=C(Sc1ccccc1)c1cccc(/C=C/c2cc(Br)c(O)c(Br)c2)c1` [Compound 1] here?
A: 36% (±0.4%)

Q: What about the “conjugation half-life (t50) with WT-TTR” value (recombinant WT-TTR) of the same molecule?
A: 143 min

Q: What does the source list for `Cc1cc(/C=C/c2cccc(C(=O)Sc3ccccc3)c2)cc(C)c1O` [Compound 2]?
A: % Modification of TTR subunits in Human Blood Plasma [1]: 48% (±1.3%); conjugation half-life (t50) with WT-TTR (recombinant WT-TTR): 5 to 15 min

Q: For `Cc1cc(/C=C/c2cccc(C(=O)Oc3ccccc3[N+](=O)[O-])c2)cc(C)c1O` [Compound 3], which “% Modification of TTR subunits in Human Blood Plasma” value [1] is on record?
A: 49% (±0.7%)

Q: What about the “conjugation half-life (t50) with WT-TTR” value (recombinant WT-TTR) of the same molecule?
A: 5 to 15 min

Q: Which results are given for `Cc1cc(/C=C/c2cccc(C(=O)Oc3ccc(F)cc3)c2)cc(C)c1O` [Compound 4]?
A: equivalents non-covalently bound to K15A-TTR homotetramer (K15A-TTR [2]): 1.4 eq.; reaction with K15A-TTR (K15A-TTR [3]): no reaction could be detected

Q: For `Cc1cc(/C=C/c2ccc(C(=O)Oc3ccccc3[N+](=O)[O-])cc2)cc(C)c1O` [Compound 6], which “reaction with K15A-TTR” value (K15A-TTR [3]) is on record?
A: more non-chemoselective conjugation

Q: Which “conjugation yield with WT-TTR” value (recombinant WT-TTR; WT-TTR […], compound 7.2 μM, 18 h, 25 °C) does the source give for `Cc1cc(/C=C/c2ccc(C(=O)Oc3ccc(F)cc3)cc2)cc(C)c1O` [Compound 7] here?
A: lower modification yield

Q: With `Cc1cc(/C=C/c2cccc(C(=O)O)c2)cc(C)c1O` [Compound 8] as the molecule, how does the “stabilization of K15A-TTR against fibril formation” value (K15A-TTR [4]) read?
A: additional stabilization of K15A-TTR was observed

Q: For `Cc1cc(/C=C/c2ccccc2)cc(C)c1O` [Compound 9], which “stabilization of K15A-TTR against fibril formation” value (K15A-TTR [4]) is on record?
A: additional stabilization of K15A-TTR was observed

Q: With `Oc1ccc(/C=C/c2cc(O)cc(O)c2)cc1` [resveratrol] as the molecule, how does the “prevention of amyloid-formation-associated cytotoxicity” value [5] read?
A: known to prevent amyloid-formation-associated cytotoxicity
